Consider eight compounds from ChEMBL document CHEMBL3351552, “Structure-activity profiles of novel 6-substituted pyrrolo[2,3-d]pyrimidine thienoyl antifolates with modified amino acids for cellular uptake by folate receptors α and β and the proton-coupled folate transporter” (J Med Chem, 2014).

Activity calls are given as the source filed them. The calls are words filed in the database; no cut-off is given here. Bounds are passed on as bounds.

For assay [1], the system named is R2. In words: Cytotoxicity against Chinese hamster R2 cells expressing empty vector assessed as cell growth inhibition incubated up to 96 hrs by Celltiter-blue cell viability assay. The assay is classed as cell-based, Cricetulus griseus. The settings on record: R2, 96 h.
Assay [2] has as its system R2. In words: Cytotoxicity against Chinese hamster R2 cells assessed as cell growth inhibition incubated up to 96 hrs by Celltiter-blue cell viability assay. The assay is classed as cell-based. The note with it: Cricetulus griseus, R2, 96 h.
Assay [3] concerns KB. In words: Cytotoxicity against human KB cells assessed as cell growth inhibition incubated up to 96 hrs in presence of 200 nM folic acid by Celltiter-blue cell viability assay. The assay is classed as functional, cell-based. In short, it runs like this: (§1)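 Cells plated at ~2500–5000/well in folate-free RPMI with 10% dialyzed FBS, antibiotics, 2 nM LCV and 2 mM L-glutamine, exposed to a range of drug concentrations. RT16 were pre-cultured 3 days in folate-free RPMI. FR dependence was tested in parallel wells containing 200 nM folic acid. Incubation up to 96 h, CellTiter-Blue fluorescence read-out. IC50 taken versus untreated cells.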

For assay [4], the target named is Folate receptor beta (Homo sapiens) (UniProt P14207). In words: Inhibition of [3H]folic acid binding to FRbeta (unknown origin) expressed in Chinese hamster D4 cells. Type of assay: cell-based. In short, it runs like this: (§2)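 RT16 (FRα) or D4 (FRβ) CHO cells (~5 × 10^6) were stripped of bound folate with pH 3.5 acetate/saline, then washed in ice-cold HEPES-buffered saline pH 7.4. Cells were incubated 15 min at 0 °C with 50 nM [3H]folic acid (0.5 Ci/mmol) plus 0–1000 nM unlabeled competitor. Cells were rinsed cold, NaOH-solubilized, and counts normalized to protein. […] Mean ± SE, n=3.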
Chain of Folate receptor beta (Homo sapiens) (P14207 17-230 limits assumed): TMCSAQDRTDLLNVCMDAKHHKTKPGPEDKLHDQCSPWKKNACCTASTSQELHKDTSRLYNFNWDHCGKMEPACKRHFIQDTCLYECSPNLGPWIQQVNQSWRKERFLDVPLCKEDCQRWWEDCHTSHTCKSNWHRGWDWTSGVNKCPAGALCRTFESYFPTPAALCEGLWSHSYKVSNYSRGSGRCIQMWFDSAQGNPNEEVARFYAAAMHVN

The target of assay [5] is Folate receptor alpha (Homo sapiens) (UniProt P15328). In words: Inhibition of [3H]folic acid binding to FRalpha (unknown origin) expressed in Chinese hamster RT16 cells. The assay is classed as cell-based. The method, boiled down:
as §2

Assay [6] deals with KB. In words: Cytotoxicity against human KB cells assessed as cell growth inhibition incubated up to 96 hrs by Celltiter-blue cell viability assay. Type of assay: functional, cell-based. In short, it runs like this: as §1
Assay [7] deals with T1, Proton-coupled folate transporter (Homo sapiens) (UniProt Q96NT5).
T1 sequence (whole entry): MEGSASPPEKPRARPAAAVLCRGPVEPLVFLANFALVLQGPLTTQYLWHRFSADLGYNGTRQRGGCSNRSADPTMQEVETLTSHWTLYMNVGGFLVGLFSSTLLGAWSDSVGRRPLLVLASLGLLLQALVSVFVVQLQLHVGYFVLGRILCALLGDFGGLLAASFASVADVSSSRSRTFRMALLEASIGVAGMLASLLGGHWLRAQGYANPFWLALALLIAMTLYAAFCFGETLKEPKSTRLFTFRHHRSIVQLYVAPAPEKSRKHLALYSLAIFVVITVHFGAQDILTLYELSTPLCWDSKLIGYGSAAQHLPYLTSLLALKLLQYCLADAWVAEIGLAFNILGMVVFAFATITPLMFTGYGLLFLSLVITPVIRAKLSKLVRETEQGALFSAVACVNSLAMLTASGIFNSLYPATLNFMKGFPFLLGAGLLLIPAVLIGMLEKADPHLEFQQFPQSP
In words: Inhibition of PCFT (unknown origin) expressed in Chinese hamster R2/PCFT4 cells assessed as reduction in PCFT-mediated [3H]MTX transport at 10 uM at pH 6.8 and 37 degC incubated for 5 mins. The assay is classed as cell-based. The method, boiled down: (§3)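 Uptake was quenched with ice-cold DPBS, cells washed and solubilized in 0.5 N NaOH. Radioactivity was expressed per mg protein and normalized to untreated controls. Mean ± SE of three experiments.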

Assay [8] deals with T1, Proton-coupled folate transporter (Homo sapiens). In words: Inhibition of PCFT (unknown origin) expressed in Chinese hamster R2/PCFT4 cells assessed as reduction in PCFT-mediated [3H]MTX transport at 10 uM at pH 5.5 and 37 degC incubated for 5 mins. The assay is classed as cell-based. The method, boiled down:
as §3

The target of assay [9] is T2, Proton-coupled folate transporter (Homo sapiens, UniProt Q96NT5).
T2 sequence (Q96NT5 whole entry): T1 sequence (whole entry)
In words: Inhibition of PCFT (unknown origin) expressed in Chinese hamster R2/PCFT4 cells assessed as reduction in PCFT-mediated [3H]MTX transport at pH 5.5 and 37 degC incubated for 5 mins. The assay is classed as cell-based.

In assay [10] the target is T1, Proton-coupled folate transporter (Homo sapiens). In words: Inhibition of PCFT (unknown origin) expressed in Chinese hamster R2/PCFT4 cells assessed as reduction in PCFT-mediated [3H]MTX transport at 1 uM at pH 5.5 and 37 degC incubated for 5 mins. The assay is classed as cell-based. The method, boiled down:
as §3

Assay [11] deals with KB. In words: Cytotoxicity against human KB cells assessed as cell growth inhibition incubated up to 96 hrs in presence of 60 uM adenosine by Celltiter-blue cell viability assay. The assay is classed as functional, cell-based. In short, it runs like this:
(§4)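 KB cells grown in complete folate-free RPMI 1640 with 2 nM LCV over a range of drug concentrations, with added thymidine (10 μM), adenosine (60 μM) or AICA (320 μM) as protecting agents. After up to 96 h, density measured by CellTiter-Blue fluorescence and normalized to drug-free cells. Experiments run in triplicate.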

Assay [12] addresses T1, Proton-coupled folate transporter (Homo sapiens). In words: Inhibition of PCFT (unknown origin) expressed in Chinese hamster R2/PCFT4 cells assessed as reduction in PCFT-mediated [3H]MTX transport at 1 uM at pH 6.8 and 37 degC incubated for 5 mins. The assay is classed as cell-based. In short, it runs like this:
as §3

Assay [13] has as its system KB. In words: Cytotoxicity against human KB cells assessed as cell growth inhibition incubated up to 96 hrs in presence of 320 uM AICA by Celltiter-blue cell viability assay. The assay is classed as functional, cell-based. In short, it runs like this: as §4
The test system of assay [14] is KB. In words: Cytotoxicity against human KB cells assessed as cell growth inhibition incubated up to 96 hrs in presence of 10 uM thymidine by Celltiter-blue cell viability assay. The assay is classed as functional, cell-based. In short, it runs like this:
as §4

Chain of Folate receptor alpha (Homo sapiens) (P15328 25-234 limits assumed): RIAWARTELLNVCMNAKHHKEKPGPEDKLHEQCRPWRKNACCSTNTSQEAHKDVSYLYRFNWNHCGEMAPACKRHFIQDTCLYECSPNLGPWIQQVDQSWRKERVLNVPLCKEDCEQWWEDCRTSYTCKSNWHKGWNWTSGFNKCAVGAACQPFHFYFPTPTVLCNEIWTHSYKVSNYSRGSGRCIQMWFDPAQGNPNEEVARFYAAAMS

Consider `Nc1nc2[nH]c(CCCc3ccc(C(=O)NCCCC(=O)O)s3)cc2c(=O)[nH]1`, for which the IC50 in the assay on R2 [1], in the assay with R2 [2], in the assay with KB [3] and in the assay with KB [6] was over 1000 nM throughout. Besides, the inhibition result in assay [4] and in assay [5] was “Active” each time.
For `CCC[C@H](NC(=O)c1ccc(CCCc2cc3c(=O)[nH]c(N)nc3[nH]2)s1)C(=O)O`, the half-maximal inhibitory concentration (IC50) in the assay with R2 [1], with R2 [2], with KB [3] and with KB [6] was over 1000 nM throughout. Moreover, the values for the inhibition in assay [7], in [8] and in assay [10] were 30%, 70% and 25%, respectively. In addition, the inhibition result in [4] and in [5] was “Active” each time. The Ki in [9] came to 2900 nM.
Regarding `CN(Cc1cnc2nc(N)nc(N)c2n1)c1ccc(C(=O)N[C@@H](CCC(=O)O)C(=O)O)cc1` [METHOTREXATE], the half-inhibitory concentration (IC50) in the assay on R2 [1] was over 1000 nM. The inhibition entry in [4] and in assay [5] was “inactive” each time.
`Nc1nc(=O)c2nc(CNc3ccc(C(=O)N[C@@H](CCC(=O)O)C(=O)O)cc3)cnc2[nH]1`: the inhibition result in [4] and in [5] was “Active” in each case.
Regarding `Nc1nc2[nH]c(CCCc3ccc(C(=O)N[C@@H](CCC(=O)O)C(=O)O)s3)cc2c(=O)[nH]1`, in the assay with KB [3], the IC50 is over 1000 nM. The “growth inhibition (GI)” value in the assay with KB [11] and with KB [13] was “inactive” throughout. Moreover, the inhibition in assay [7] turned out to be 70%; in assay [8] it was 95%; in [12], 20%; in assay [10], 80%. Moreover, the inhibition entry in assay [4] and in [5] was “Active” in each case. The “growth inhibition (GI)” value in the assay on KB [14] was “Active”.
On to `Nc1nc2[nH]c(CCCc3ccc(C(=O)O)s3)cc2c(=O)[nH]1`, for which the IC50 in the assay with R2 [1], with R2 [2], in the assay with KB [3] and in the assay on KB [6] was over 1000 nM throughout. For the same compound, the inhibition entry in [4] and in assay [5] was “Active” in each case.
Consider `Nc1nc2[nH]c(CCCc3ccc(C(=O)N[C@@H](CCCC(=O)O)C(=O)O)s3)cc2c(=O)[nH]1`, for which the IC50 is over 1000 nM in the assay on R2 [1], over 1000 nM in the assay with R2 [2], over 1000 nM in the assay with KB [3] and 9 nM in the assay on KB [6]. Besides, the “growth inhibition (GI)” value in the assay on KB [11] and in the assay with KB [13] was “inactive” in each case. The inhibition in assay [7] came to 30%; in [8] it was 75%; in [10], 10%. Further, the inhibition result in [4] and in assay [5] was “Active” in each case. For the same compound, the Ki in [9] worked out at 1600 nM. The “growth inhibition (GI)” value in the assay with KB [14] was “Active”.
In the case of `Nc1nc2[nH]c(CCCc3ccc(C(=O)N[C@@H](CC(=O)O)C(=O)O)s3)cc2c(=O)[nH]1`, the IC50 in the assay on R2 [1], with R2 [2], in the assay on KB [3] and in the assay on KB [6] was over 1000 nM throughout. The inhibition entry in [4] and in [5] was “Active” throughout.
